The target of experiment [1] is T1, C-X-C chemokine receptor type 4 (Homo sapiens, UniProt P61073). Put plainly: Inhibition of [125I]SDF1 binding to CXCR4 transfected in CHO cells. Type of experiment: cell-based. An outline of the steps:
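CXCR4-expressing stable CHO transfectants were harvested with trypsin-EDTA, recovered 4-5 h in complete medium, and washed in cold PBS with 2 mg/mL BSA. Cells at 1 × 10⁷/mL were incubated with 0.1 nM [¹²⁵I]-SDF-1 for 2 h on ice with agitation. Bound label was separated by centrifugation through oil and gamma-counted.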

In experiment [2] the test system is Human immunodeficiency virus 1. Put plainly: Inhibition of HIV1-induced cytopathogenicity in MT4 cells. Type of experiment: functional, organism-based. Conditions: Human immunodeficiency virus 1, MT4. An outline of the steps: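 MT-4 cells were grown in RPMI 1640 with 10% heat-inactivated FCS and penicillin/streptomycin. Cells infected with HIV-1 IIIB (X4 strain) at MOI 0.01 were plated at 1.5 × 10⁴ cells/well with various compound concentrations. After 5 days at 37 °C in CO₂, viable cells were counted by MTT. EC50 for protection is the mean of ≥3 independent experiments.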

Experiment [3] has as its target T1, C-X-C chemokine receptor type 4. Put plainly: Antagonist activity against CXCR4 transfected in CHO cells upto 1 uM. It is filed as functional, cell-based.

The record followed here is ChEMBL document CHEMBL1139233, “Structure-activity relationships of cyclic peptide-based chemokine receptor CXCR4 antagonists: disclosing the importance of side-chain and backbone functionalities” (J Med Chem, 2007).

pEC50, pIC50: −log10 of the molar value. The source made the active and inactive calls. The calls are words filed in the database; no cut-off is given here. A value given as a limit tells only on which side of the number the result lay.

T1 sequence (P61073 whole entry): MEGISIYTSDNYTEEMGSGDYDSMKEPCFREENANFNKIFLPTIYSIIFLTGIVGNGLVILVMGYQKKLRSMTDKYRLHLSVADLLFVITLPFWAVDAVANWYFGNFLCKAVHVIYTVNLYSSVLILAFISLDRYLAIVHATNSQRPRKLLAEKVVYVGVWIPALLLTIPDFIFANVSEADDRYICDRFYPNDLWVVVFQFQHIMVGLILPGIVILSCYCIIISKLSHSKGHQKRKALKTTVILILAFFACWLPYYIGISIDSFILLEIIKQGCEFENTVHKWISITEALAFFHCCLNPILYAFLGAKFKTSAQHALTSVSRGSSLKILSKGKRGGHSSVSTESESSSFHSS

For `C[C@@H]1NC(=O)[C@H](CCCNC(=N)N)NC(=O)[C@H](CCCNC(=N)N)NC(=O)[C@@H](Cc2ccc(O)cc2)NC(=O)CN(C)C1=O`, the pIC50 in experiment [1] (cho) is 6.78.

With `C[C@H]1NC(=O)[C@H](Cc2ccc3ccccc3c2)NC(=O)[C@H](CCCNC(=N)N)NC(=O)[C@@H](CCCNC(=N)N)NC(=O)[C@@H](Cc2ccc(O)cc2)NC1=O`, the pEC50 in experiment [2] is 6.17. The negative logarithm of the IC50 (pIC50) in experiment [1] is 7.96.

On to `N=C(N)NCCC[C@@H]1NC(=O)[C@H](CCCNC(=N)N)NC(=O)[C@@H](Cc2ccc(O)cc2)NC(=O)CCNC(=O)[C@H](Cc2ccc3ccccc3c2)NC1=O`, for which, in experiment [2], the pEC50 was 5.52. Also, the pIC50 in experiment [1] is 7.33.

As for `C[C@H]1NC(=O)CNC(=O)[C@H](Cc2ccc3ccccc3c2)NC(=O)[C@H](CCCNC(=N)N)NC(=O)[C@H](CCCNC(=N)N)NC1=O`, the pEC50 in experiment [2] is 3.94. The pIC50 in experiment [1] was < 6.00.

Consider `CN1C(=O)[C@@H](CCCNC(=N)N)NC(=O)[C@@H](Cc2ccc(O)cc2)NC(=O)CNC(=O)[C@H](Cc2ccc3ccccc3c2)NC(=O)[C@@H]1CCCNC(=N)N`, for which, in experiment [2], the pEC50 is 6.11. The pIC50 in experiment [1] was 7.68.

Regarding `N=C(N)NCCC[C@@H]1NC(=O)[C@@H](CCCNC(=N)N)NC(=O)[C@@H](Cc2ccc(O)cc2)NC(=O)[C@@H]2CCCCN2C(=O)[C@H](Cc2ccc3ccccc3c2)NC1=O`, the pIC50 in experiment [1] is 6.19.

`CN1C(=O)CNC(=O)[C@H](Cc2ccc3ccccc3c2)NC(=O)[C@H](CCCNC(=N)N)NC(=O)[C@H](CCCNC(=N)N)NC(=O)[C@H]1Cc1ccc(O)cc1`: the pIC50 in experiment [1] was 6.89.

In turn, `CN1C(=O)[C@@H](Cc2ccc(O)cc2)NC(=O)CNC(=O)[C@H](Cc2ccc3ccccc3c2)NC(=O)[C@H](CCCNC(=N)N)NC(=O)[C@H]1CCCNC(=N)N` had a pEC50 in experiment [2] of 7.06. The compound also gave a pIC50 in experiment [1] of 8.52.

As to `N=C(N)NCCC[C@@H]1NC(=O)[C@H](CCCNC(=N)N)NC(=O)[C@@H](Cc2ccc(O)cc2)NC(=O)[C@H]2CCCN2C(=O)[C@H](Cc2ccc3ccccc3c2)NC1=O`, the pIC50 in experiment [1] is < 6.00.

Turning to `C[C@@H]1NC(=O)CNC(=O)[C@@H](Cc2ccc(O)cc2)NC(=O)[C@H](CCCNC(=N)N)NC(=O)[C@H](CCCNC(=N)N)NC1=O`, the result in experiment [3] was inactive.

For the compound `C[C@@H]1NC(=O)[C@H](CCCNC(=N)N)NC(=O)[C@H](CCCNC(=N)N)NC(=O)[C@@H](Cc2ccc(O)cc2)NC(=O)CNC1=O`, the pEC50 in experiment [2] is < 3.92. Besides, in experiment [1], the pIC50 is < 6.00.

In turn, `C[C@@H]1NC(=O)[C@H](Cc2ccc3ccccc3c2)NC(=O)[C@H](CCCNC(=N)N)NC(=O)[C@@H](CCCNC(=N)N)NC(=O)[C@@H](Cc2ccc(O)cc2)NC1=O` had a pEC50 in experiment [2] of 5.00. This compound also gave a pIC50 in experiment [1] of 7.04.

For `C[C@@H]1NC(=O)[C@H](CCCNC(=N)N)NC(=O)[C@@H](CCCNC(=N)N)NC(=O)[C@@H](Cc2ccc(O)cc2)NC(=O)CNC1=O`, the pEC50 in experiment [2] was < 3.92. Also, the pIC50 in experiment [1] was < 6.00.

In the case of `C[C@@H]1NC(=O)[C@@H](Cc2ccc(O)cc2)NC(=O)CNC(=O)[C@H](Cc2ccc3ccccc3c2)NC(=O)[C@H](CCCNC(=N)N)NC1=O`, the pEC50 in experiment [2] was 4.92.

Consider `C[C@@H]1NC(=O)[C@H](CCCNC(=N)N)NC(=O)[C@@H](Cc2ccc(O)cc2)NC(=O)CNC(=O)[C@H](Cc2ccc3ccccc3c2)NC1=O`, for which, in experiment [2], the pEC50 was < 3.92. Besides, the pIC50 in experiment [1] is < 6.00.

Take `C[C@H]1NC(=O)CNC(=O)[C@H](Cc2ccc3ccccc3c2)NC(=O)[C@H](CCCNC(=N)N)NC(=O)[C@@H](CCCNC(=N)N)NC1=O`: the pEC50 in experiment [2] is 4.54. The compound further had a pIC50 in experiment [1] of 6.89.

In experiment [2], `C[C@H]1NC(=O)[C@@H](Cc2ccc(O)cc2)NC(=O)CNC(=O)[C@H](Cc2ccc3ccccc3c2)NC(=O)[C@H](CCCNC(=N)N)NC1=O` showed a negative logarithm of the EC50 (pEC50) of 4.80.

Take `N=C(N)NCCC[C@@H]1NC(=O)[C@@H](CCCNC(=N)N)NC(=O)[C@@H](Cc2ccc(O)cc2)NC(=O)CNC(=O)[C@H](Cc2ccc3ccccc3c2)NC1=O`: in experiment [2], the pEC50 is 6.41.

On to `N=C(N)NCCC[C@@H]1NC(=O)[C@H](CCCNC(=N)N)NC(=O)[C@@H](Cc2ccc(O)cc2)NC(=O)[C@@H]2CCCN2C(=O)[C@H](Cc2ccc3ccccc3c2)NC1=O`, for which the pIC50 in experiment [1] was < 6.00.

As to `CN1C(=O)CNC(=O)[C@H](Cc2ccc3ccccc3c2)NC(=O)[C@H](CCCNC(=N)N)NC(=O)[C@@H](CCCNC(=N)N)NC(=O)[C@H]1Cc1ccc(O)cc1`, the pIC50 in experiment [1] was 6.80.

In the case of `N=C(N)NCCC[C@@H]1NC(=O)[C@@H](CCCNC(=N)N)NC(=O)[C@@H](Cc2ccc(O)cc2)NC(=O)[C@@H]2CCCN2C(=O)[C@H](Cc2ccc3ccccc3c2)NC1=O`, the pIC50 in experiment [1] is < 6.00.

In the case of `C[C@@H]1NC(=O)CNC(=O)[C@@H](Cc2ccc(O)cc2)NC(=O)[C@@H](CCCNC(=N)N)NC(=O)[C@H](CCCNC(=N)N)NC1=O`, the outcome in experiment [3] was inactive.

In turn, `N=C(N)NCCC[C@@H]1NC(=O)[C@@H](CCCNC(=N)N)NC(=O)[C@@H](Cc2ccc(O)cc2)NC(=O)CCNC(=O)[C@H](Cc2ccc3ccccc3c2)NC1=O` gave a negative logarithm of the EC50 (pEC50) in experiment [2] of 4.42. For the same compound, the pIC50 in experiment [1] was 6.46.

Consider `C[C@@H]1NC(=O)[C@H](Cc2ccc3ccccc3c2)NC(=O)CNC(=O)[C@@H](Cc2ccc(O)cc2)NC(=O)[C@H](CCCNC(=N)N)NC1=O`, for which the outcome in experiment [3] was inactive.

Consider `N=C(N)NCCC[C@@H]1NC(=O)[C@H](CCCNC(=N)N)NC(=O)[C@@H](Cc2ccc(O)cc2)NC(=O)CNC(=O)[C@H](Cc2ccc3ccccc3c2)NC1=O`, for which, in experiment [2], the pEC50 is 6.80.

As for `N=C(N)NCCC[C@@H]1NC(=O)[C@@H](CCCNC(=N)N)NC(=O)[C@@H](Cc2ccc(O)cc2)NC(=O)[C@H]2CCCN2C(=O)[C@H](Cc2ccc3ccccc3c2)NC1=O`, the pIC50 in experiment [1] was < 6.00.

Turning to `CN1CC(=O)N[C@H](Cc2ccc(O)cc2)C(=O)N[C@H](CCCNC(=N)N)C(=O)N[C@@H](CCCNC(=N)N)C(=O)N[C@@H](Cc2ccc3ccccc3c2)C1=O`, the pIC50 in experiment [1] was 6.59.

In experiment [2], `C[C@@H]1NC(=O)[C@H](Cc2ccc3ccccc3c2)NC(=O)[C@H](CCCNC(=N)N)NC(=O)[C@H](CCCNC(=N)N)NC(=O)[C@@H](Cc2ccc(O)cc2)NC1=O` had a pEC50 of 4.70. In experiment [1], this compound showed a pIC50 of 6.77.

In experiment [1], `CN1C(=O)[C@H](CCCNC(=N)N)NC(=O)[C@H](CCCNC(=N)N)NC(=O)[C@@H](Cc2ccc(O)cc2)NC(=O)CNC(=O)[C@@H]1Cc1ccc2ccccc2c1` showed a pIC50 of 6.60.

On to `C[C@@H]1NC(=O)[C@H](Cc2ccc3ccccc3c2)NC(=O)CNC(=O)[C@@H](Cc2ccc(O)cc2)NC(=O)[C@@H](CCCNC(=N)N)NC1=O`, for which the outcome in experiment [3] was inactive.

`CN1C(=O)[C@H](CCCNC(=N)N)NC(=O)[C@@H](CCCNC(=N)N)NC(=O)[C@@H](Cc2ccc(O)cc2)NC(=O)CNC(=O)[C@@H]1Cc1ccc2ccccc2c1` gave a pIC50 in experiment [1] of 6.25.

As for `N=C(N)NCCC[C@@H]1NC(=O)[C@@H](CCCNC(=N)N)NC(=O)[C@@H](Cc2ccc(O)cc2)NC(=O)[C@H]2CCCCN2C(=O)[C@H](Cc2ccc3ccccc3c2)NC1=O`, the negative-log IC50 (pIC50) in experiment [1] is < 6.00.

`CN1C(=O)[C@@H](Cc2ccc(O)cc2)NC(=O)CNC(=O)[C@H](Cc2ccc3ccccc3c2)NC(=O)[C@H](CCCNC(=N)N)NC(=O)[C@@H]1CCCNC(=N)N` gave a pEC50 in experiment [2] of 5.85.

In turn, `C[C@H]1NC(=O)[C@H](Cc2ccc3ccccc3c2)NC(=O)[C@H](CCCNC(=N)N)NC(=O)[C@H](CCCNC(=N)N)NC(=O)[C@@H](Cc2ccc(O)cc2)NC1=O` showed a pEC50 in experiment [2] of 6.31. In experiment [1], the pIC50 is 7.96.

For `N=C(N)NCCC[C@@H]1NC(=O)[C@H](CCCNC(=N)N)NC(=O)[C@@H](Cc2ccc(O)cc2)NC(=O)[C@@H]2CCCCN2C(=O)[C@H](Cc2ccc3ccccc3c2)NC1=O`, the negative-log IC50 (pIC50) in experiment [1] is < 6.00.

As for `C[C@@H]1NC(=O)[C@@H](CCCNC(=N)N)NC(=O)[C@@H](Cc2ccc(O)cc2)NC(=O)CNC(=O)[C@H](Cc2ccc3ccccc3c2)NC1=O`, the negative-log EC50 (pEC50) in experiment [2] is 4.22. The pIC50 in experiment [1] was < 6.00.

On to `N=C(N)NCCC[C@@H]1NC(=O)[C@H](CCCNC(=N)N)NC(=O)[C@@H](Cc2ccc(O)cc2)NC(=O)[C@H]2CCCCN2C(=O)[C@H](Cc2ccc3ccccc3c2)NC1=O`, for which, in experiment [1], the pIC50 is < 6.00.

With `CN1C(=O)[C@H](CCCNC(=N)N)NC(=O)[C@@H](Cc2ccc(O)cc2)NC(=O)CNC(=O)[C@H](Cc2ccc3ccccc3c2)NC(=O)[C@@H]1CCCNC(=N)N`, the pEC50 in experiment [2] is 5.02. The pIC50 in experiment [1] is 7.00.
